# Data published in publication PMC10184136 (RSC Advances, 2023).
# “Also recorded” adds a separate entry of the source.
# What was measured:
# [1] = test system: red blood cell membrane (bovine erythrocytes); assay: Hemolytic activity; assay type: cell-based; settings: bovine erythrocyte (RBC) suspension, pH 7.4
# Summary of the method: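 Bovine blood was collected in EDTA, diluted with 0.9% NaCl and centrifuged at 1000×g for 10 min. Erythrocytes were suspended in phosphate saline buffer, pH 7.4. 20 μl of a 10 mg ml−1 compound solution was added to 180 μl RBC suspension and incubated 30 min at room temperature. PBS was the negative control and Triton X-100 the positive control. % hemolysis was calculated by formula; mean ± SEM.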
# [2] = molecular target: calf intestinal alkaline phosphatase (CIALP) (Bos taurus, UniProt P19111); assay: Alkaline phosphatase inhibition assay; assay type: biochemical
# alkaline phosphatase = alkaline phosphatase (Bos taurus, UniProt P19111); assay: Kinetic analysis; assay type: biochemical, calf; settings: for K m / V max: substrate p-NPP
# Summary of the method: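 Run under the same pre-incubation and conditions as the CIALP p-NPP assay. p-NPP was used at 10, 5, 2.5, 1.25, 0.625 and 0.3125 mM with inhibitor at 0, 0.106, 0.211 and 0.422 μM. Initial velocities came from the linear absorbance phase, read at 1-min intervals up to 10 min. Inhibition type was taken from Lineweaver–Burk plots (1/V vs 1/[S]). Ki came from a secondary plot of slope vs inhibitor concentration, with linear least-squares fits.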
# Chain of alkaline phosphatase (P19111 20-506 limits assumed): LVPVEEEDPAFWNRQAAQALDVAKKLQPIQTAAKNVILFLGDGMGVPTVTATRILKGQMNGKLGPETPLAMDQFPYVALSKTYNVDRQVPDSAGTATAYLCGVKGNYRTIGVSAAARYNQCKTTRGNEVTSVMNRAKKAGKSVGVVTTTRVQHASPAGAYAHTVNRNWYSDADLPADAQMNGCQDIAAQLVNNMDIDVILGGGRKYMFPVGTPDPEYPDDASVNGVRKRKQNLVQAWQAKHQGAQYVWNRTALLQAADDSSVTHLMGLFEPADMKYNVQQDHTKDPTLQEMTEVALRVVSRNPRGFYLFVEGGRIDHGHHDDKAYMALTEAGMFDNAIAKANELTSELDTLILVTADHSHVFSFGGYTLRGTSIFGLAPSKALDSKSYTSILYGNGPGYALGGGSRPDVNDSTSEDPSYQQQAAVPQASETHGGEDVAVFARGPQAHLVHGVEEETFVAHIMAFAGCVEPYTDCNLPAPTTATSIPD
# Chain of calf intestinal alkaline phosphatase (CIALP) (P19111 20-506 limits assumed): as above
Structure (SMILES),IC50 [2] [µM],"hemolysis at 30 min, 1 mg/mL [1] [%]",other results
"O=C(CCSc1nnc(-c2ccccc2)o1)Nc1nccs1 [8a, 3-[(5-Phenyl-1,3,4-oxadiazol-2-yl)sulfanyl]-N-(1,3-thiazol-2-yl)propanamide]",3.98 ± 0.356,7.79 ± 0.02,
"O=C(CCSc1nnc(-c2ccc(O)cc2)o1)Nc1nccs1 [8b, 3-{[5-(4-Hydroxyphenyl)-1,3,4-oxadiazol-2-yl]sulfanyl}-N-(1,3-thiazol-2-yl)propanamide]",5.99 ± 0.417,5.68 ± 0.04,
"Nc1ccc(-c2nnc(SCCC(=O)Nc3nccs3)o2)cc1 [8c, 3-{[5-(4-Aminophenyl)-1,3,4-oxadiazol-2-yl]sulfanyl}-N-(1,3-thiazol-2-yl)propanamide]",8.73 ± 0.664,7.58 ± 0.01,
"Cc1ccc(-c2nnc(SCCC(=O)Nc3nccs3)o2)cc1 [8d, 3-{[5-(4-Methylphenyl)-1,3,4-oxadiazol-2-yl]sulfanyl}-N-(1,3-thiazol-2-yl)propanamide]",1.88 ± 0.071,8.32 ± 0.03,
"CC(C)(C)CC(C)(C)c1ccc(OCCO)cc1 [Triton X, reference compound]",,89 ± 0.01,

# The next lines start with results.
IC50 [2] [µM],Structure (SMILES),"hemolysis at 30 min, 1 mg/mL [1] [%]",other results
6.32 ± 0.551,"Cc1cnc(NC(=O)CCSc2nnc(-c3ccccc3)o2)s1 [8e, N-(5-Methyl-1,3-thiazol-2-yl)-3-[(5-phenyl-1,3,4-oxadiazol-2-yl)sulfanyl]propanamide]",6.84 ± 0.03,
2.16 ± 0.118,"Cc1cnc(NC(=O)CCSc2nnc(-c3ccc(O)cc3)o2)s1 [8f, 3-{[5-(4-Hydroxyphenyl)-1,3,4-oxadiazol-2-yl]sulfanyl}-N-(5-methyl-1,3-thiazol-2-yl)propanamide]",7.47 ± 0.05,
0.211 ± 0.019,"Cc1cnc(NC(=O)CCSc2nnc(-c3ccc(N)cc3)o2)s1 [8g, 3-{[5-(4-Aminophenyl)-1,3,4-oxadiazol-2-yl]sulfanyl}-N-(5-methyl-1,3-thiazol-2-yl)propanamide]",8.82 ± 0.02,Ki (alkaline phosphatase): 0.42 µM; K m (alkaline phosphatase; 8g 0.106 μM): 360 µM; V max (alkaline phosphatase; 8g 0.106 μM): 0.003004 ΔA min^−1; K m (alkaline phosphatase; 8g 0.211 μM): 360 µM; V max (alkaline phosphatase; 8g 0.211 μM): 0.002406 ΔA min^−1; K m (alkaline phosphatase; 8g 0.422 μM): 360 µM; V max (alkaline phosphatase; 8g 0.422 μM): 0.001826 ΔA min^−1; Inhibition type (alkaline phosphatase; Lineweaver–Burk plots): non-competitively; also recorded: Non-competitive
3.75 ± 0.981,"Cc1cnc(NC(=O)CCSc2nnc(-c3cccc([N+](=O)[O-])c3)o2)s1 [8h, N-(5-Methyl-1,3-thiazol-2-yl)-3-{[5-(3-nitrophenyl)-1,3,4-oxadiazol-2-yl]sulfanyl}propanamide]",8.63 ± 0.02,
